Here are results for 1 compound from ChEMBL document CHEMBL4411269, “Required Immunoproteasome Subunit Inhibition Profile for Anti-Inflammatory Efficacy and Clinical Candidate KZR-616 ((2 S,3 R)- N-(( S)-3-(Cyclopent-1-en-1-yl)-1-(( R)-2-methyloxiran-2-yl)-1-oxopropan-2-yl)-3-hydroxy-3-(4-methoxyphenyl)-2-(( S)-2-(2-morpholinoacetamido)propanamido)propenamide)” (J Med Chem, 2018).

Molecules are shown by their SMILES. Active and inactive are the calls of the source. The rule behind the calls is not given here.

The term half-life denotes the time in which the quantity being followed falls by half. High values mean slow decline, low ones rapid decline. As a reminder, the clearance is the rate of elimination divided by the concentration. Low readings indicate inefficient removal, high ones efficient removal.

Series [1] deals with PBMC. Kind of series: Cytotoxicity in human PBMC assessed as reduction in cell viability at 500 nM relative to control. It is filed as cell-based. As to conditions: 0.5 µM.
Series [2] is described as follows: Half life in Balb/c mouse at 2 mg/kg, iv. It is filed as ADME, organism-based. As to conditions: in vivo. Summed up:
(§1)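 Female BALB/c mice aged 7−8 weeks, given 2 mg/kg iv in 25% PEG300/WFI. Cardiac blood taken at 2, 5, 10, 20, 30, 60 and 120 min postdose into sodium heparin and processed to plasma (n = 3/time point). Proteins precipitated with acetonitrile; drug measured by LC−MS/MS. Noncompartmental analysis of mean concentrations at nominal times and target doses.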

The nature of series [3]: Clearance in Balb/c mouse at 2 mg/kg, iv. It is filed as ADME, organism-based. The conditions noted are these: in vivo. In a few lines: as §1
Series [4] relates to PBMC. Kind of series: Antiinflammatory activity in human PBMC assessed as reduction in LPS-stimulated TNF-alpha expression at 500 nM preincubated for 1 hr followed by LPS stimulation measured after 24 hrs by ELISA. It is filed as functional, cell-based. Summed up: (§2)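 Cryopreserved healthy-donor PBMC in RPMI 1640 with 5% heat-inactivated FBS, 250 000 cells/well. Compound (0.1% DMSO final) for 1 h at 37 °C, 5% CO2, then 4 washes with medium. Stimulated with 1 μg/mL LPS for 24 h; supernatant TNFα, IL-6 and IL-12/23p40 by electrochemiluminescent immunoassay. Mean level relative to DMSO controls, n = 6.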
For orientation: An ELISA detects its analyte on a solid surface through an enzyme-linked reagent.

Series [5] relates to PBMC. Kind of series: Antiinflammatory activity in human PBMC assessed as reduction in LPS-stimulated IL-6 expression at 500 nM preincubated for 1 hr followed by LPS stimulation measured after 24 hrs by ELISA. The series is classed as functional, cell-based. Summed up: as §2
Series [6] concerns PBMC. Put plainly: Antiinflammatory activity in human PBMC assessed as reduction in LPS-stimulated p40 subunit of […] expression at 500 nM preincubated for 1 hr followed by LPS stimulation measured after 24 hrs by ELISA. The series is classed as functional, cell-based. Summed up: as §2
Series [7] has as its system PBMC. Kind of series: Antiinflammatory activity in human PBMC assessed as reduction in anti-CD3/CD28 antibody-stimulated TNF-alpha expression at 500 nM preincubated for 1 hr followed by anti-CD3/CD28 antibody stimulation measured after 24 hrs by ELISA. It is filed as functional, cell-based. Summed up: (§3)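 Healthy-donor PBMC, thawed from cryopreservation, 250 000 cells/well in RPMI 1640/5% FBS. Pretreated 1 h at 37 °C with compound alone or combined (0.1% DMSO final), washed 4 times, then stimulated 24 h with anti-CD3 and anti-CD28 antibodies. TNFα and IFNγ in supernatants by electrochemiluminescent ELISA; expressed relative to DMSO-treated controls (n = 6).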

Series [8] relates to PBMC. Kind of series: Antiinflammatory activity in human PBMC assessed as reduction in anti-CD3/CD28 antibody-stimulated IFN-gamma expression at 500 nM preincubated for 1 hr followed by anti-CD3/CD28 antibody stimulation measured after 24 hrs by ELISA. The series is classed as functional, cell-based. In a few lines:
as §3

The subject of series [9] is Mus musculus. Put plainly: In vivo inhibition of LMP7 in Balb/c mouse splenocytes at 5 mg/kg, iv followed by dosing repeat on day 6, 8, 11, 13 and 15 and measured on 1 hr post last dose. It is filed as functional, organism-based. In a few lines:
(§4)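 BALB/c mice dosed iv bolus in 10% sulfobutyl ether−β-cyclodextrin/10 mM sodium citrate pH 3.5; tissues taken 1 h after administration. Splenocytes strained and red cells lysed; kidney frozen, then bead-homogenized. Hypotonic lysate (20 mM Tris pH 8, 5 mM EDTA) at 1 mg/mL (spleen) or 5 mg/mL (kidney) run in the ProCISE active-site ELISA. Background-subtracted, protein-normalized activity relative to vehicle animals; n = 3.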

The subject of series [10] is Mus musculus. Kind of series: In vivo inhibition of LMP2 in Balb/c mouse splenocytes at 5 mg/kg, iv followed by dosing repeat on day 6, 8, 11, 13 and 15 and measured on 1 hr post last dose. The series is classed as functional, organism-based. In a few lines: as §4
Series [11] deals with Mus musculus. Put plainly: In vivo inhibition of MECL-1 in Balb/c mouse splenocytes at 5 mg/kg, iv followed by dosing repeat on day 6, 8, 11, 13 and 15 and measured on 1 hr post last dose. The series is classed as functional, organism-based. In a few lines:
as §4

Series [12] deals with Mus musculus. Kind of series: In vivo inhibition of proteosome beta 5 in Balb/c mouse kidney at 5 mg/kg, iv followed by dosing repeat on day 6, 8, 11, 13 and 15 and measured on 1 hr post last dose. The series is classed as functional, organism-based. In a few lines: as §4
In series [13] the test system is Mus musculus. Put plainly: Antiarthritic activity in type 2 collagen antibody/LPS induced Balb/c mouse assessed as reduction in disease burden at 5 mg/kg, iv followed by dosing repeat on day 6, 8, 11, 13 and 15 and measured until day 18. It is filed as functional, organism-based. In a few lines: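 CAIA in 7−8 week old female BALB/c mice on breeder chow. Induced with 1.75 mg of a 5-antibody anti-type II collagen cocktail iv on day 0, then 25 μg LPS ip on day 3. Dosed as single iv boluses in 10% (w/v) sulfobutyl ether−β-cyclodextrin/10 mM sodium citrate (pH 3.5); vehicle-treated group included.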

The nature of series [14]: Toxicity in Balb/c mouse assessed as change in body weight at 5 mg/kg, iv followed by dosing repeat on day 6, 8, 11, 13 and 15 and measured until day 18. It is filed as organism-based. The conditions noted are these: in vivo.
A short description of series [15]: Toxicity in Balb/c mouse assessed as effect on cage-side observations at 5 mg/kg, iv followed by dosing repeat on day 6, 8, 11, 13 and 15 and measured until day 18. As to conditions: in vivo. The series is classed as organism-based.
The target of series [16] is T1, Proteasome subunit beta type-8 (Homo sapiens) (UniProt P28062).
T1 sequence (whole entry): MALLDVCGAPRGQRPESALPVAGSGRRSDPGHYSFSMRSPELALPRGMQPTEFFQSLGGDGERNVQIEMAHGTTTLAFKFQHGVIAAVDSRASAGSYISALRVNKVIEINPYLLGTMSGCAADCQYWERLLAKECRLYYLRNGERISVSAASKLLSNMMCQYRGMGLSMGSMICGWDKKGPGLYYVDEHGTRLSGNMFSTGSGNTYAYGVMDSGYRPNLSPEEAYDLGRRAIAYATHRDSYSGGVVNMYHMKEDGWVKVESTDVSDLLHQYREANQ
Kind of series: Inhibition of LMP7 in human PBMC at 500 nM by ELISA. Summed up:
(§5)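 Cryopreserved healthy-donor human PBMC in RPMI 1640 with 5% heat-inactivated FBS, exposed to compound (0.1% DMSO final) for 1 h at 37 °C, 5% CO2, then washed. Subunit-specific active-site occupancy read by ProCISE: biotinylated active-site probe binding, denaturation, streptavidin capture, subunit-specific antibody and HRP chemiluminescence. Signal normalized to protein and expressed relative to DMSO controls.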

In series [17] the target is T2, Proteasome subunit beta type-10 (Homo sapiens) (UniProt P40306).
T2 sequence (whole entry): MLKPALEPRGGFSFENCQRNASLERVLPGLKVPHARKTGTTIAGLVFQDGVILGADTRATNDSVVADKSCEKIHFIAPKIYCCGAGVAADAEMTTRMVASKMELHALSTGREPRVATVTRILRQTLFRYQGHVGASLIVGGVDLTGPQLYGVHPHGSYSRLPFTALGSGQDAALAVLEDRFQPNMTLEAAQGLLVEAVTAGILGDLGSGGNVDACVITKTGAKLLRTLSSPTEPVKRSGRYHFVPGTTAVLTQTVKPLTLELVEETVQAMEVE
Kind of series: Inhibition of MECL1 in human PBMC at 500 nM by ELISA. Summed up: as §5

For series [18], the target named is T3, Proteasome subunit beta type-9 (Homo sapiens) (UniProt P28065).
T3 sequence (whole entry): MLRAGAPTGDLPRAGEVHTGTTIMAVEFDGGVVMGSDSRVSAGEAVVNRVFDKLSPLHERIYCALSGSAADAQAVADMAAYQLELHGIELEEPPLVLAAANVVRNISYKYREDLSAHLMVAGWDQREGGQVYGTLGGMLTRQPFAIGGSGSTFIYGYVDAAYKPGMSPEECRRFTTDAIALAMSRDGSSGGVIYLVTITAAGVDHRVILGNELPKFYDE
As to conditions: 500 nM.

Regarding `C[C@]1(C(=O)[C@H](Cc2ccccc2)NC(=O)[C@H](CO)NC(=O)c2cccc(=O)[nH]2)CO1`, the Activity in [1] is listed as 30%; in series [14] it was “Non-Toxic”; in series [15], “Non-Toxic”. The compound further had a half-life in [2] of less than 7 min. The compound also yielded a clearance in series [3] greater than 73 mL/min/kg. Besides, the outcome in series [4], in series [5], in series [6], in [7], in series [8] and in [13] was inactive. Besides, the inhibition result in series [9], in [10], in series [11], in series [12], in series [16] and in [17] was “Active” each time. The inhibition entry in series [18] was “Active”.
